Laboratory results reported in ChEMBL document CHEMBL3407479, “Structure-activity relationship for the oxadiazole class of antibiotics” (J Med Chem, 2015).
In brackets after ≈: the same amount, converted by molar mass. Activity calls are given as the source filed them. The calls are words filed in the database; no cut-off is given here.

How the values were obtained:
[1] = Plasma protein binding in human by equilibrium dialysis assay
Staphylococcus aureus [2] = assay: Antibacterial activity against vancomycin/methicillin-resistant Staphylococcus aureus VRS2 clinical isolate after 16 to 20 hrs by broth microdilution method; type: functional
[3] = system: Staphylococcus epidermidis; assay: Antibacterial activity against Staphylococcus epidermidis ATCC 35547 after 16 to 20 hrs by broth microdilution method; type: functional
[4] = system: Staphylococcus haemolyticus; assay: Antibacterial activity against Staphylococcus haemolyticus ATCC 29970 after 16 to 20 hrs by broth microdilution method; type: functional
Streptococcus oralis = assay: Antibacterial activity against Streptococcus oralis ATCC 9811 after 16 to 20 hrs by broth microdilution method; type: functional
Streptococcus pyogenes = assay: Antibacterial activity against Streptococcus pyogenes ATCC 49399 after 16 to 20 hrs by broth microdilution method; type: functional
Bacillus cereus = assay: Antibacterial activity against Bacillus cereus ATCC 13061 after 16 to 20 hrs by broth microdilution method; type: functional
Bacillus licheniformis = assay: Antibacterial activity against Bacillus licheniformis ATCC 12759 after 16 to 20 hrs by broth microdilution method; type: functional
Enterococcus faecalis [5] = assay: Antibacterial activity against Enterococcus faecalis ATCC 29212 after 16 to 20 hrs by broth microdilution method; type: functional
Enterococcus faecalis [6] = assay: Antibacterial activity against vancomycin-susceptible Enterococcus faecalis 201 clinical isolate after 16 to 20 hrs by broth microdilution method; type: functional
Enterococcus faecalis [7] = assay: Antibacterial activity against vancomycin-resistant Enterococcus faecalis 99 clinical isolate after 16 to 20 hrs by broth microdilution method; type: functional
Enterococcus faecium [8] = assay: Antibacterial activity against vancomycin-susceptible Enterococcus faecium 119-39A clinical isolate after 16 to 20 hrs by broth microdilution method; type: functional
Enterococcus faecium [9] = assay: Antibacterial activity against Enterococcus faecium NCTC 7171 after 16 to 20 hrs by broth microdilution method; type: functional
[10] = Plasma protein binding in human at 10 uM after 6 hrs by equilibrium dialysis assay; type: ADME, cell-free
HepG2 = assay: Cytotoxicity against human HepG2 cells assessed as cell viability after 16 hrs by XTT assay; type: cell-based; conditions: HepG2, 16 h
Summary of the method: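 HepG2 cells were run in triplicate in an XTT viability assay. IC50 was derived from the concentration–response data.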

Staphylococcus aureus [11] = assay: Antibacterial activity against methicillin-sensitive Staphylococcus aureus ATCC 29213 after 16 to 20 hrs by broth microdilution method; type: functional
Staphylococcus aureus [12] = assay: Antibacterial activity against mecA-positive, methicillin/oxacillin/tetracycline-resistant and vancomycin/linezolid susceptible Staphylococcus aureus ATCC 27660 after 16 to 20 hrs by broth microdilution method; type: functional
Staphylococcus aureus [13] = assay: Antibacterial activity against mecA-positive, methicillin/oxacillin/tetracycline-resistant and vancomycin/linezolid susceptible Staphylococcus aureus COL after 16 to 20 hrs by broth microdilution method; type: functional
Staphylococcus aureus [14] = assay: Antibacterial activity against mecA-positive, ciprofloxacin/gentamicin/oxacillin/penicillin/linezolid-resistant Staphylococcus aureus NRS119 after 16 to 20 hrs by broth microdilution method; type: functional
Staphylococcus aureus [15] = assay: Antibacterial activity against mecA-positive, ciprofloxacin/gentamicin/oxacillin/penicillin/linezolid-resistant Staphylococcus aureus NRS120 after 16 to 20 hrs by broth microdilution method; type: functional
Staphylococcus aureus [16] = assay: Antibacterial activity against vancomycin/methicillin-resistant Staphylococcus aureus VRS1 clinical isolate after 16 to 20 hrs by broth microdilution method; type: functional
Enterococcus faecium [17] = assay: Antibacterial activity against vancomycin-resistant Enterococcus faecium 106 clinical isolate after 16 to 20 hrs by broth microdilution method
[18] = AUC (0 to 8 hrs) in ICR mouse at 50 mg/kg, iv; type: ADME, organism-based; design: time < 8 hr, dose 50 mg/kg, route intravenous; conditions: plasma
[19] = Clearance in ICR mouse at 20 mg/kg, iv; type: ADME, organism-based; design: dose 20 mg/kg, route intravenous; conditions: in vivo
Staphylococcus aureus [20] = assay: Antibacterial activity against methicillin-resistant Staphylococcus aureus ATCC 27660 in ICR mouse peritonitis infection model assessed as survival rate at 20 mg/kg, iv administered at 0.5 and 7.5 hrs post infection measured for 48 hrs; type: functional, organism-based; design: dose 20 mg/kg
Summary of the method: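 Female ICR mice, 6–8 weeks, ~20 g, n = 6 per group. Bacteria at 10^8 cfu/mL mixed 1:1 with 10% mucin just before use; 0.5 mL given ip (final 5×10^7 cfu/mL, 5% mucin). Compound at 20 mg/kg iv by tail vein, twice, at 30 min and 7.5 h post-infection. […] Survivors counted at 48 h.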

Staphylococcus aureus [21] = assay: Bactericidal activity against methicillin-sensitive Staphylococcus aureus ATCC 29213 after 48 hrs; type: functional; conditions: ATCC 29213, 48 h
Enterococcus faecium [22] = assay: Ratio of MBC to MIC for Enterococcus faecium NCTC 7171; type: functional
Mus musculus [23] = assay: AUC (0 to 24 hrs) in ICR mouse at 20 mg/kg, iv; type: ADME, organism-based, Plasma; design: time < 24 hr, dose 20 mg/kg, route intravenous; conditions: in vivo
Mus musculus [24] = assay: AUC (0 to 24 hrs) in ICR mouse at 20 mg/kg, po; type: ADME, organism-based, Plasma; design: time < 24 hr, dose 20 mg/kg, route oral; conditions: in vivo
[25] = AUC (0 to infinity) in ICR mouse at 20 mg/kg, iv; type: ADME, organism-based; design: time infinity, dose 20 mg/kg, route intravenous; conditions: plasma
[26] = AUC (0 to infinity) in ICR mouse at 20 mg/kg, po; type: ADME, organism-based; design: time infinity, dose 20 mg/kg, route oral; conditions: plasma
[27] = Cmax in ICR mouse at 20 mg/kg, po; type: ADME, organism-based; design: dose 20 mg/kg, route oral; conditions: in vivo
[28] = Tmax in ICR mouse at 20 mg/kg, po; type: ADME, organism-based; design: dose 20 mg/kg, route oral; conditions: in vivo
[29] = Volume of distribution in ICR mouse at 20 mg/kg, iv; type: ADME, organism-based; design: dose 20 mg/kg, route intravenous; conditions: in vivo
[30] = Primary phase half life in ICR mouse at 20 mg/kg, iv; type: ADME, organism-based; design: dose 20 mg/kg, route intravenous; conditions: in vivo, read-out: alphat1/2
[31] = Terminal half life in ICR mouse at 20 mg/kg, iv; type: ADME, organism-based; design: dose 20 mg/kg, route intravenous; conditions: in vivo, read-out: beta t1/2 (converted)
[32] = Distribution phase half life in ICR mouse at 20 mg/kg, po; type: ADME, organism-based; design: dose 20 mg/kg, route oral; conditions: in vivo, read-out: alphat1/2 (converted)
[33] = Elimination half life in ICR mouse at 20 mg/kg, po; type: ADME, organism-based; design: dose 20 mg/kg, route oral; conditions: in vivo, read-out: beta t1/2 (converted)
Staphylococcus aureus [34] = assay: Antibacterial activity against methicillin-resistant Staphylococcus aureus ATCC 27660 in iv dosed ICR mouse peritonitis infection model assessed as survival rate administered at 0.5 and 7.5 hrs post infection; type: functional; conditions: ATCC 27660, iv
Staphylococcus aureus [35] = assay: Antibacterial activity against methicillin-resistant Staphylococcus aureus ATCC 27660 in po dosed ICR mouse peritonitis infection model assessed as survival rate administered at 0.5 and 7.5 hrs post infection; type: functional; conditions: ATCC 27660, po
Staphylococcus aureus [36] = assay: Antibacterial activity against methicillin-resistant Staphylococcus aureus ATCC 27660 in po dosed ICR mouse peritonitis infection model assessed as survival rate administered at 1 hr post infection; type: functional; conditions: ATCC 27660, po
Summary of the method: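 Female ICR mice, 6–8 weeks, given 0.5 mL ip of S. aureus (final 5×10^7 cfu/mL in 5% mucin). Six mice per dose level; a single oral dose at 1 h post-infection.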

Compound	MIC (Staphylococcus aureus [2]) [µg/mL]	MIC [3] [µg/mL]	MIC [4] [µg/mL]	MIC (Streptococcus oralis) [µg/mL]	MIC (Streptococcus pyogenes) [µg/mL]	MIC (Bacillus cereus) [µg/mL]	MIC (Bacillus licheniformis) [µg/mL]	MIC (Enterococcus faecalis [5]) [µg/mL]	MIC (Enterococcus faecalis [6]) [µg/mL]	MIC (Enterococcus faecalis [7]) [µg/mL]	MIC (Enterococcus faecium [8]) [µg/mL]	MIC (Enterococcus faecium [9]) [µg/mL]	PPB [10] [%]	IC50 (HepG2) [µg/mL]	MIC (Staphylococcus aureus [11]) [µg/mL]	MIC (Staphylococcus aureus [12]) [µg/mL]	MIC (Staphylococcus aureus [13]) [µg/mL]	MIC (Staphylococcus aureus [14]) [µg/mL]	MIC (Staphylococcus aureus [15]) [µg/mL]	MIC (Staphylococcus aureus [16]) [µg/mL]	other results
CO[C@H]1/C=C/O[C@@]2(C)Oc3c(C)c(O)c4c(O)c(c(/C=N/N5CCN(C)CC5)c(O)c4c3C2=O)NC(=O)/C(C)=C\C=C\[C@H](C)[C@H](O)[C@@H](C)[C@@H](O)[C@@H](C)[C@H](OC(C)=O)[C@@H]1C [RIFAMPIN]																					fraction unbound [1]: < 0.09
CC(C)Nc1c[nH]nc1-c1nc(-c2ccc(Oc3ccc(C(F)(F)F)cc3)cc2)no1	4 (≈ 9.32 µM)	> 128	> 128	> 128	> 128	> 128	> 128	> 128	> 128	> 128	> 128	32 (≈ 74.5 µM)	91.6	3.9 (≈ 9.08 µM)	0.5 (≈ 1.16 µM)	0.5 (≈ 1.16 µM)	> 128	2 (≈ 4.66 µM)	> 128	1 (≈ 2.33 µM)	MIC (Enterococcus faecium [17]): > 128 µg/mL
Oc1ccc(-c2nc(-c3ccc(Oc4ccc(C(F)(F)F)cc4)cc3)no2)cc1	2 (≈ 5.02 µM)	2 (≈ 5.02 µM)	2 (≈ 5.02 µM)	32 (≈ 80.3 µM)	32 (≈ 80.3 µM)	2 (≈ 5.02 µM)	2 (≈ 5.02 µM)	2 (≈ 5.02 µM)	2 (≈ 5.02 µM)	2 (≈ 5.02 µM)	1 (≈ 2.51 µM)	2 (≈ 5.02 µM)	99.9	25.8 (≈ 64.8 µM)	1 (≈ 2.51 µM)	2 (≈ 5.02 µM)	2 (≈ 5.02 µM)	2 (≈ 5.02 µM)	2 (≈ 5.02 µM)	2 (≈ 5.02 µM)	AUC(0-t) at 8 h [18]: 44200 ng·h/mL; MIC (Enterococcus faecium [17]): 2 µg/mL (≈ 5.02 µM)
FC(F)(F)c1ccc(Oc2ccc(-c3noc(-c4ccc5[nH]ccc5c4)n3)cc2)cc1		4 (≈ 9.49 µM)	8 (≈ 19 µM)	128 (≈ 304 µM)	64 (≈ 152 µM)	16 (≈ 38 µM)				16 (≈ 38 µM)		2 (≈ 4.75 µM)	98.2	75.7 (≈ 180 µM)	2 (≈ 4.75 µM)					1 (≈ 2.37 µM)	clearance [19]: 5.68 mL/min/kg; Activity (Staphylococcus aureus [20]): Active; MBC (Staphylococcus aureus [21]): 2 µg/mL (≈ 4.75 µM); Ratio (Enterococcus faecium [22]): 2; AUC (Mus musculus [23]): 3140 µg·min/mL; AUC (Mus musculus [24]): 3060 µg·min/mL; AUC(0-inf) [25]: 58700 ng·h/mL; AUC(0-inf) [26]: 67700 ng·h/mL; Cmax [27]: 2340 ng/mL; Tmax [28]: 6 h; Vd [29]: 4.73 L/kg; half-life [30]: 32.4 s; half-life [31]: 9.6 h; half-life [32]: 15.9 h; half-life [33]: 18.6 h; ED50 (Staphylococcus aureus [34]): 7.6 mg/kg; ED50 (Staphylococcus aureus [35]): 1.7 mg/kg; ED50 (Staphylococcus aureus [36]): 3.1 mg/kg
